Among all 330,000 compounds or so, about 1,100 (0.33%) were called active.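 How the source made its calls: active means mean inhibition over replicate wells above about 20% (limit read from the data); inactive means the rest.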 Only a selection was taken, and actives are over-represented in it overall.
Molecular target: Ubiquitin carboxyl-terminal hydrolase isozyme L5 (Homo sapiens) (UniProt Q9Y5K5)
Test: inhibitors of human UCH37 deubiquitinase, primary screen, biochemical, Ub-AMC cleavage, fluorescence (AID 588478);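 further: 0% = compound-free wells with enzyme and 100% = wells lacking proteasome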
Conditions: purified proteasome/UCH37, Ub-AMC cleavage fluorescence; stronger effect = higher value; concentration not given here
Outline: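 Reagent: Ub-AMC substrate; assay system: Proteasome-associated human UCH37 deubiquitinase; controls: no-proteasome and no-compound wells; read-out: % inhibition of Ub-AMC cleavage fluorescence; timing: 30 min preincubation with enzyme, 25 min cleavage at room temperature; signal: AMC fluorescence from Ub-AMC cleavage, excitation 355 nm, emission 460 nm; buffer or medium: Tris-HCl pH 7.4 plus ovalbumin, ATP-MgCl2, DTT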

Chain of Ubiquitin carboxyl-terminal hydrolase isozyme L5 (Homo sapiens) (Q9Y5K5 whole entry, looked up): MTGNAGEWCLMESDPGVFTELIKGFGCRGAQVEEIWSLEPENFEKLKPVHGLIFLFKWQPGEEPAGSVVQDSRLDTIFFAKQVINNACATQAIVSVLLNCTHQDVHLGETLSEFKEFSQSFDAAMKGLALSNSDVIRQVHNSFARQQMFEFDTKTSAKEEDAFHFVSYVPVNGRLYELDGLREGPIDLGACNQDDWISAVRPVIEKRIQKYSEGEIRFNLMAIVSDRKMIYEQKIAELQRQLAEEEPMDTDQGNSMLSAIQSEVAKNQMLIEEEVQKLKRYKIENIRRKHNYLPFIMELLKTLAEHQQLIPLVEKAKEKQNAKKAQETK

inhibition, active:
CCS(=O)(=O)N1CCCC(C(=O)NCCCN(C)Cc2ccccc2)C1 (stereo not drawn) 29%
Cc1cc(/C=C2/C(=N)N3C(=NC2=O)SN=C3S(C)(=O)=O)c(C)n1-c1ccccc1 33.8%
CCCCCCCCn1c2c(c(=N)c3c1CCC3)CCCC2 25.7%
Cc1ccc(Nc2cc(C)nc3c(C)ccc([N+](=O)[O-])c23)cc1 42.3%
CCOC(=O)c1c(C)[nH]c2c1-c1ccccc1C(=O)C2=O 72.6%
COc1ccc(S(=O)(=O)/N=C2\C=C(NS(=O)(=O)c3ccccc3)C(=O)c3ccccc32)cc1 39.6%
CC(OC(=O)c1c(F)cccc1F)C(=O)NCCC1=CCCCC1 (stereo not drawn) 29%
O=C1NNC(c2ccccc2)=N/C1=C\c1ccc(Cl)cc1 21.1%
O=C(O)C(c1ccccc1)N1C(=O)/C(=C\c2ccc(-c3cccc(Cl)c3)o2)SC1=S (stereo not drawn) 37.5%
Oc1ccc(N=Nc2nccs2)c(O)c1 24.4%
O=C1/C(=C\Nc2ccccc2)CCN1c1ncccn1 21%
c1coc(-c2nc3nc4ccccc4n3nc2-c2ccco2)c1 25.1%
O=C(CC1OC(=O)c2ccccc21)NC1CCCCC1 (stereo not drawn) 26%
Cc1cc(C)c[n+](-c2[nH]c(=O)sc2C=NNC([S-])=Nc2ccccc2)c1 23%
CCOC(=O)c1cccc(NC(=O)c2ccc(F)cc2F)c1 24.8%
COc1ccc(Cn2nnc3c(=O)[nH]c(C4CCN(C(=O)c5ccccc5Cl)CC4)nc32)cc1 35.6%
CCC(=O)Nc1ccc(C(=O)N2CCN(C(=O)c3ccco3)CC2)cc1 31.4%
Cn1ccc(=Nc2ccc(NC(=O)c3ccc(N=c4ccn(C)c5ccc([N+](=O)[O-])cc45)cc3)cc2)cc1 27.5%

inhibition, inactive:
S=c1[nH]nc(-c2cccc(Cl)c2)n1N=Cc1ccc(-c2ccccc2Br)o1 8%
CCN(CC)C(=O)N(CC)Cc1ccccc1 -0.131%
CCCn1c(C2CCCN2c2nc(-c3ccc(C)cc3)cs2)nc2cc(Cl)c(N3CCCCC3)cc21 (stereo not drawn) 3.86%
COc1cc(NS(=O)(=O)c2ccc(NC(=O)c3ccc([N+](=O)[O-])cc3)cc2)ncn1 4.65%
CCOC(=O)c1cccc(NC(=O)CCn2nnc3ccccc32)c1 0.741%
COc1ccc(CCNC(=O)CSc2nc(C)nc3c2oc2ccccc23)cc1OC 1.13%
COc1ccc(C=NNC(=O)CSc2ccccn2)cc1OC 5.41%
Nc1nnnn1CC(=O)NN=Cc1cc([N+](=O)[O-])ccc1Cl 4.32%
CC(C)N(C(=O)CSc1nc(COc2ccccc2)nc2ccccc12)C(C)C 2.03%
CCOC(=O)c1c(N=CC2=C(O)CC(C)(C)CC2=O)sc(C)c1C -1.87%
C(=NNc1nc(-c2ccccc2)cs1)c1cccs1 -0.256%
CC(C)(C)c1cc(=O)n2c(nc3ccccc32)[nH]1 -27.1%
Cc1cccc(C(=O)ON=C(c2ccccc2)c2ccncc2)c1 3.58%
Cc1cc([N+](=O)[O-])cc(C=Nn2c(C)nc3ccccc3c2=O)c1O 12.9%
CCOC(=O)CNC(=O)N1c2ccccc2Sc2ccccc21 5.96%
O=C(Cc1cccs1)NN=Cc1ccc(O)cc1 1.44%
Cc1cc(=O)n2nc(N3CCC(C(=O)Nc4c(F)c(F)c(F)c(F)c4F)CC3)sc2n1 -5.44%
Clc1ccc(-c2csc(NN=Cc3cccnc3)n2)cc1 7.34%
CCOc1ccccc1C=c1sc2nc(-c3ccco3)nn2c1=O 3.89%
CC(C)(C)NN=Cc1cc(Cl)cc([N+](=O)[O-])c1O 6.29%
O=C(CNC(=O)c1ccncc1)NN=Cc1cccc([N+](=O)[O-])c1 1.21%
COc1ccc(C(=O)OCC(=O)Nc2ccc3[nH]c(=O)[nH]c3c2)c(OC)c1OC 0.187%
O=C(NC1CCCCC1)c1ccc(-c2ccc(Cl)cc2)o1 1.6%
O=C1C(Cl)=C(N2CCOCC2)C(=O)N1c1ccccc1 3.48%
COC(=O)c1ccccc1-c1ccc(C=NNC(N)=O)o1 -17.5%
COC(=O)c1ccc(C=NNC(=O)CNc2cccc(C)c2)cc1 1.65%
COc1cccc(C=NNC(=S)NC2CC3CCC2C3)c1OC (stereo not drawn) 2.43%
COc1ccc(S(=O)(=O)NCCCc2ccccc2)cc1 4.02%
O=C(NC(Cc1c[nH]c2ccccc12)C(=O)NN=Cc1ccc(Br)cc1)c1cccs1 (stereo not drawn) 0.851%
Cc1cccc(OCC(=O)NN=C/C=C/c2ccc3c(c2)OCO3)c1C -10.5%
O=C(/C=C/c1ccc(N2CCOCC2)cc1)c1ccccc1 -0.318%
Cc1nnc(NN=Cc2ccccn2)[nH]c1=O 1.91%
CON=C(C(=O)N[C@@H]1C(=O)N2C(C(=O)O)=C(COC(N)=O)CS[C@H]12)c1ccco1 -2.85%
Cc1nnsc1C(=O)NN=Cc1ccccc1 -1.09%
C(=Nn1cnnc1)c1ccc(OCc2cccc3ccccc23)cc1 2.25%
COC(=O)Cc1cc(=O)[nH]c(N=C(N)Nc2ccc(C)cc2C)n1 -0.633%
O=C1C=C(NS(=O)(=O)c2ccccc2)C(=O)c2ccccc21 16.2%
Cc1ccc(-c2csc(N3CCN(c4cc5c(cc4Cl)nc(-c4ccncc4)n5CCOCCO)CC3)n2)cc1 -1.15%
COc1ccccc1C=NNc1cc(C)nc2ccc(C)cc12 -45.9%
C#CCOCCOCCOCCNc1nc(N2CCN(C(=O)[C@H](CCCN=C(N)N)n3cc(C(N)[C@@H](C)CC)nn3)CC2)nc(N2CCN(C(=O)[C@H](CO)n3cc([C@@H](N)C(C)C)nn3)CC2)n1 (stereo partly drawn) 3.95%
Nc1nonc1C(=O)NN=Cc1ccc(-c2cccc([N+](=O)[O-])c2)o1 9.92%
Cc1nnsc1C(=O)NN=Cc1ccccc1Cl 2.87%
CCNC(=S)N=C(N)Nc1nc(C)c2cc(C)ccc2n1 6.4%
CC(=O)NC1CCCN(O)C(=O)C=C(C)CCOC(=O)C(NC(C)=O)CCCN(O)C(=O)C=C(C)CCOC(=O)C(NC(C)=O)CCCN(O)C(=O)C=C(C)CCOC1=O (stereo not drawn) -0.932%
COc1ccc(C=NNc2nncn2N)cc1Br 14.1%
Cc1cc(Nc2ccc(N3CCOCC3)cc2)c2cccc(C)c2n1 9.4%
Cc1cc(C=NO)c(C)n1-c1ccccc1 -2.23%
Cc1ccc(NC(=O)Nc2cccnc2)cc1 0.429%
Cc1cc(=O)oc2c3c(ccc12)OCC3=NN -22.9%
Cc1cc(C)n(C(=O)C(C#N)=NNc2cc(Cl)cc(Cl)c2)n1 7.62%
Cc1ccc(S(=O)(=O)/N=S(\C)C(C)C)cc1 (stereo not drawn) 0.621%
CC(C)NC(=O)CC(=O)NN=Cc1ccccc1F 4.78%
CCCOc1ccc(/C(O)=C2/C(=O)C(=O)N(CCN(C)C)C2c2ccc(OC)c(OC)c2)cc1 (stereo not drawn) 9.6%
CCS(=O)(=O)C1=NSC2=NC(=O)/C(=C\c3cc(C)n(-c4cccc(OC)c4)c3C)C(=N)N21 -8.8%
CCC(=NNC(=O)Cc1ccc(Br)cc1)c1cccs1 0.706%
O=C(NN=Cc1ccco1)c1cc(=O)[nH]c2ccccc12 7.58%
COc1cc(C=NNS(=O)(=O)c2ccc(C)cc2)ccc1OCc1ccc(C(=O)O)cc1 3.97%
CC(CC(=O)NCCc1ccccc1)=NNC(=O)COc1ccc(Br)cc1 3.08%
O=C1c2ccccc2NC(c2ccc(-c3cccc(Cl)c3)o2)N1O (stereo not drawn) -14.2%
COc1cccc(C=NNc2cc(-n3nc(C)cc3-c3ccccc3)ncn2)c1O 3.24%
CC(=NNC(=O)c1cccs1)c1ccc(NC(=O)COc2ccc(Cl)cc2)cc1 -42%
COc1ccc(CNC(=O)C2(CC3CC(c4ccccc4)=NO3)CCN(C(=O)c3cccc(O)c3)CC2)cc1 (stereo not drawn) 4.4%
CCOc1cc(C=NNC(=O)C(=O)N2CCCC2)ccc1O 7.79%
COc1cccc(/C=C/C(=O)OCC(=O)N2CCN(c3ccccc3)CC2)c1 -11.1%
COC(=O)c1ccc(C=NOCC(=O)NC2CCCCCCC2)cc1 0.759%
CCCS(=O)(=O)N1CCC(C(=O)NCCCN(C)Cc2ccccc2)CC1 -3.1%
N#C/C(=C\c1ccc(O)c(O)c1)C(=O)NCc1ccccc1 4.82%
CC(C)[C@H](NC(=O)OCc1ccccc1)C(=O)OCc1ccccc1 0.329%
CC(=NNC(=O)Cc1c(Cl)cccc1Cl)c1cccnc1 4.49%
CC(CC(C)(C)c1ccccc1)=NNS(=O)(=O)c1ccccc1 3.32%
C=C1CC(C(=O)NN=Cc2ccccc2)C1 1.24%
O=C(NN=Cc1ccc(O)cc1)c1csc2ccccc12 3.7%
CON=CCc1oc(=O)c(NC(=O)c2ccccc2)cc1C(=O)OC 1.47%
Cc1cc(C)n2nc(C(=O)NN=Cc3cccc(Cl)c3)nc2n1 4.88%
Cn1cccc1/C=C1\SC(=S)N(NC(=O)c2ccc(Cl)cc2)C1=O 1.88%

From PubChem BioAssay AID588478 (ICCB-Longwood Screening Facility, Harvard Medical School, 2011)
